According to the array DNA melting data of Ke et al. (doi:10.1101/2024.01.08.574731):

Key:
[1] = folding enthalpy; higher = less favourable; fluorescence melt of hairpins on a sequencing array, two-state fit; details: sodium 0.088 M
In short: (§1)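 To match UV melts, fitted temperatures were raised by 9.35 °C. These fits were bootstrapped two-state models that gave melting temperature and folding enthalpy, combined by inverse variance over four replicates. The input was normalised Cy3 fluorescence of library hairpins with annealed Cy3 and quencher oligos on a sequenced MiSeq flow cell, imaged in 50 mM Na-HEPES pH 8.0, 25 mM NaCl in 2.5 °C steps up to 60 °C.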

[2] = melting temperature; fluorescence melt of hairpins on a sequencing array, two-state fit, raised by 9.35 °C to match UV melts; details: sodium 0.088 M
In short: as §1

Row | Sequence | folding enthalpy [1] [kcal/mol] | Tm [2] [°C]
1 | GGTGTGGGAAACCATACC (((.(((....))).))) | -33.5 | 50.8
2 | GAGTCCCGAAAGGGGCTC (((.(((....))).))) | -28.9 | 69.2
3 | GATCCACAAATGGATC ((((((....)))))) | -32.9 | 47.5
4 | GCGACACCGAAAGGTCGC (((..(((....)))))) | -34.6 | 61.1
5 | CGCCAGCGGAAACGCGCG (((..(((....)))))) | -23.4 | 50.6
6 | GCGTATTTACGC ((((....)))) | -26.7 | 54.5
7 | GTCTGTGGAAACGCAGAC (((((.(....).))))) | -48 | 53.8
8 | GCCTACGAAAGTAGGGC ((((((....))).))) | -16.4 | 61.8
9 | GCCTTTTCGAAAGAAGGC (((..(((....)))))) | -30.4 | 42.7
10 | GCATTAGCGAAAGCTTGC (((..(((....)))))) | -18.1 | 40
11 | GCCTTTGCGAAAGCAGGC (((..(((....)))))) | -20.9 | 50.3
12 | GGTGCTGGAAACAGCGCC ((.((((....)))).)) | -34.3 | 64.9
13 | GCCATCGAAAGATATGGC ((((((....)))..))) | -32 | 46.6
14 | GACCAGAAATGGTC (((((....))))) | -33.2 | 51.2
15 | GAGCGACGAAAGTCTCTC (((.(((....))).))) | -29.5 | 46
16 | GAGTGACGAAAGTCTCTC (((.(((....))).))) | -32.2 | 50.9
17 | GAGGGCGGAAACGTCCTC ((((.((....)).)))) | -47 | 59.1
18 | GAGTACGAAAGTAACCTC ((((((....)))..))) | -14.8 | 27.8
19 | GATCGGGAGTCCGATC ((((((....)))))) | -39.6 | 56.5
20 | GCAGGGCGAAAGCGTTGC (((..((....))..))) | -19.1 | 54.1
21 | GCTTTCGGAAACAAAAGC (((((.(....).))))) | -23.9 | 35.5
22 | GATCCCCCCGGGGATC ((((((....)))))) | -39.7 | 65.9
23 | GAGTCCGAAAGGACACTC ((((((....)))..))) | -12.5 | 54.4

Row | Sequence | folding enthalpy [1] [kcal/mol] | Tm [2] [°C]
24 | GCCATAGAAATATGGC ((((((....)))))) | -36.4 | 53.5
25 | GTGTCGGCGAAAGCCCAC (((..(((....)))))) | -13.5 | 43.8
26 | GGATGTGGAAACATATCC ((((.((....)).)))) | -28.7 | 44.9
27 | GCAAGCACGAAAGTGTGC (((..(((....)))))) | -16 | 40.4
28 | GCACTCGAAAGAGGTTGC ((((((....)))..))) | -18.6 | 37.6
29 | GACGCCCGAAAGGGGTC (((.(((....)))))) | -17.1 | 55.6
30 | GTAGGCGAAAGCCGCTAC ((((((....)))..))) | -8.76 | 43.4
31 | GTTACAGGAAACCGTAAC (((((.(....).))))) | -35.6 | 39.4
32 | GCAGCCGGAAACGGCCAC (..((((....))))..) | -9.09 | 36.2
33 | GACCGAGGAAACCCGGTC (((((.(....).))))) | -36.4 | 53.2
34 | GCCACCGAAAGGTAGGC ((((((....))).))) | -32.2 | 62.7
35 | GACAAACGAAAGTTGGTC (((.(((....))).))) | -29.9 | 49.6
36 | GAGCACGGAAACGTACTC (((.(((....))).))) | -32.9 | 45.4
37 | GTCAGCCGAAAGGCGAC (((.(((....)))))) | -15 | 61.5
38 | GGATTGGGAAACCGATTC (.((.((....)).)).) | -19.9 | 31.6
39 | GATCTTCAACAAGATC ((((((....)))))) | -25.1 | 38.3
40 | GTTTGCGAAAGCACGAAC ((((((....)))..))) | -9.85 | 27.1
41 | GAGAGTGGAAACACTCCC (.(((((....))))).) | -13.7 | 38.1
42 | GCGGGGCGAAAGCTTCGC (((..((....))..))) | -35.3 | 63
43 | GTCAATGAAAATTGAC ((((((....)))))) | -31.7 | 50.8
44 | GGGTTAGGAAACTAACTC (.(((((....))))).) | -25.8 | 42.3
45 | GTCGTCGGAAACGGCGAC ((((.((....)).)))) | -41.9 | 62.3
46 | GCACTTTCGAAAGAATGC (((..(((....)))))) | -14.6 | 33.2

Row | Sequence | folding enthalpy [1] [kcal/mol] | Tm [2] [°C]
47 | GATCCTCACAAGGATC ((((((....)))))) | -33.6 | 53
48 | GACCGGCCGAAAGGCGTC (((..(((....)))))) | -12.5 | 38.4
49 | GATCTTTAAAAGATC ((((((...)))))) | -23 | 39.9
50 | GGAACCGGAAACAGTTCC (((((.(....).))))) | -28.4 | 40
51 | GACCGCGAAAGCGGTGTC ((((((....)))..))) | -8.7 | 63.8
52 | GATCTAGGATAGATC ((((((...)))))) | -32.1 | 48.7
53 | GATCCATGCTTGGATC ((((((....)))))) | -43.6 | 55.1
54 | GAGAACGAAAGTTTGCTC ((((((....)))..))) | -16.8 | 28.6
55 | GAGGTACCGAAAGGTCTC (((..(((....)))))) | -17.5 | 31.4
56 | GGATGCGAAAGCAACTCC ((((((....)))..))) | -11.9 | 41.8
57 | GATCCTCTCCAGGATC ((((((....)))))) | -36.3 | 50.8
58 | GAGTCCGAAAGGAAACTC ((((((....)))..))) | -19.4 | 40.2
59 | GCTACTACGAAAGTAAGC (((..(((....)))))) | -13.6 | 29.5
60 | GTGTCCACGAAAGTGCAC (((..(((....)))))) | -15.1 | 39.3
61 | GCGGGAGGAAACCCCCGC (((((.(....).))))) | -37.9 | 60.2
62 | GATCGCGAAAGCGTATC ((((((....))).))) | -15.5 | 51.8
63 | GCGACGGGAAACCGCCGC (((.(((....))).))) | -45.2 | 64.2
64 | GGAATGGGAAACCATTCC (((((((....))))))) | -45.1 | 60.4
65 | GGCACCGAAAGGTGGGCC ((((((....)))..))) | -12.5 | 52.6
66 | GATGACGAAAGTCTAATC ((((((....)))..))) | -12 | 29.9
67 | GGGTACCGAAAGGTTCCC (((.(((....))).))) | -30.3 | 56.2
68 | GATCTGTCTGCAGATC ((((((....)))))) | -42.1 | 52.9
69 | GTTCCTGAAAAGGAAC ((((((....)))))) | -31.4 | 57.1

Row | Sequence | folding enthalpy [1] [kcal/mol] | Tm [2] [°C]
70 | GTGTTGGGAAACTAACGC (.(((.(....).))).) | -25.5 | 35.9
71 | GGGATTCGAAAGAACCCC (((.(((....))).))) | -34 | 49.9
72 | GACCTTGGAAACAAGATC ((.((((....)))).)) | -21 | 30.6
73 | GATCGGAACCCCGATC ((((((....)))))) | -40 | 54.1
74 | TGGTGGAAACACCA (((((....))))) | -22.2 | 52.4
75 | GCGCTATCGAAAGATCGC (((..(((....)))))) | -25.6 | 44.2
76 | GCGGCAAACCGC ((((....)))) | -27.8 | 55.8
77 | GGTTTCGGAAACGAGATC (.(.(((....))).).) | -11.6 | 27.7
78 | GGAAGCGAAAGCTGGTCC ((((((....)))..))) | -11.6 | 36
79 | GATACCGAAAGGTCTATC ((((((....)))..))) | -5.86 | 19.6
80 | GATCTAGCGGTAGATC ((((((....)))))) | -32.2 | 44
81 | GATCAATTTGTTGATC ((((((....)))))) | -35.6 | 47.3
82 | GCGGCCGAAAGGCTACGC ((((((....)))..))) | -19.6 | 61.1
83 | CGCGGAGCTGTCCGCG ((((((....)))))) | -20.9 | 67.1
84 | GATCTGCCGTCAGATC ((((((....)))))) | -37.8 | 50.2
85 | GCAGTGCGAAAGCCTTGC (((..((....))..))) | -15.2 | 47.6
86 | GGATGACCGAAAGGTTCC (((..(((....)))))) | -10.9 | 34.2
87 | GAATACGAAAGTATGTTC ((((((....)))..))) | -14.2 | 32.3
88 | GGTTCCGAAAGGATGACC ((((((....)))..))) | -18.5 | 38.2
89 | GTTCGGGGAAACTCGAGC (.(((.(....).))).) | -19.7 | 35.9
90 | GAGAACGGAAACGTTCCC (.(((((....))))).) | -11.9 | 40
91 | GCGAGAACGAAAGTTCGC (((..(((....)))))) | -15 | 55.4
92 | GATCAGTCGGCTGATC ((((((....)))))) | -46.8 | 51.5
